Values joined by “and” are separate entries in the source; they are usually repeats but may differ in a detail not shown here. Equal entries are not always repeated.
Test system: Fibroblast
Assay: Multiplex assay against human fibroblast
Format: toxicity, cell-based
Details: 12 h, 1 µM, compound concentration 1 uM
How it was run: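 Cells were classed with CellPathfinder machine-learning gating, first as Hoechst high-intensity objects or normal cells, then (normal cells) as healthy, pyknosed or fragmented nuclei, and finally (pyknosed cells) as mitotic or apoptotic. Staining of live cells at seeding used Hoechst33342, BioTracker Green Microtubule Cytoskeleton Dye, MitoTracker Red and Annexin V Alexa Fluor 680, with imaging on a CQ1 microscope at 37°C and 5% CO2 after compound addition. Tubulin, mitochondrial-mass and membrane-permeability phenotypes are per cents of healthy-nucleus cells.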

Row | SMILES | Population Apoptotic (%) | Population Fragmented Nuclei (%) | Population Healthy Nuclei (%) | Population Hoechst High Intensity Objects (%) | Population Membrane Permeable-Phenotype (%) | Population Mitochondria Different-Phenotype (%) | Population Mitotic Cells (%) | Population Normal (%) | Population Pyknosed Nuclei (%) | Population Tubulin-Different-Phenotype (%)
1 | Cc1cc(=O)n(C)c2cc(N3C(=O)CC[C@H](NS(=O)(=O)CC(C)C)[C@H]3c3ccc(Cl)cc3)ccc12 | 31% and 38% | 16% and 20% | 56% and 38% | 2% and 10% | 0% and 8% | 4% | 68% and 62% | 97% and 89% | 26% and 40% | 34% and 61%
2 | CCc1cc2cc(NS(=O)(=O)c3ccc(C#N)cc3)ccc2n(CC)c1=O | 42% | 16% and 27% | 64% and 40% | 1% and 6% | 1% and 9% | 3% and 7% | 57% | 98% and 93% | 18% and 32% | 24% and 39%

Same assay, conditions: 12 h, 1 µM, compound concentration 1 uM

Row | SMILES | Total Cell Count
3 | Cc1cc(=O)n(C)c2cc(N3C(=O)CC[C@H](NS(=O)(=O)CC(C)C)[C@H]3c3ccc(Cl)cc3)ccc12 | 135 and 137
4 | CCc1cc2cc(NS(=O)(=O)c3ccc(C#N)cc3)ccc2n(CC)c1=O | 157 and 173

Same assay, conditions: 12 h, 10 µM, compound concentration 10 uM

Row | SMILES | Population Apoptotic (%) | Population Fragmented Nuclei (%) | Population Healthy Nuclei (%) | Population Hoechst High Intensity Objects (%) | Population Membrane Permeable-Phenotype (%) | Population Mitochondria Different-Phenotype (%) | Population Mitotic Cells (%) | Population Normal (%) | Population Pyknosed Nuclei (%) | Population Tubulin-Different-Phenotype (%)
5 | Cc1cc(=O)n(C)c2cc(N3C(=O)CC[C@H](NS(=O)(=O)CC(C)C)[C@H]3c3ccc(Cl)cc3)ccc12 | 41% and 18% | 11% and 26% | 40% and 31% | 3% and 11% | 1% and 8% | 8% | 58% and 82% | 96% and 88% | 48% and 42% | 86% and 94%
6 | CCc1cc2cc(NS(=O)(=O)c3ccc(C#N)cc3)ccc2n(CC)c1=O | 42% and 18% | 18% and 19% | 54% and 43% | 1% and 5% |  | 5% and 6% | 57% and 81% | 98% and 94% | 26% and 37% | 65% and 74%

Same assay, conditions: 12 h, 10 µM, compound concentration 10 uM

Row | SMILES | Total Cell Count
7 | Cc1cc(=O)n(C)c2cc(N3C(=O)CC[C@H](NS(=O)(=O)CC(C)C)[C@H]3c3ccc(Cl)cc3)ccc12 | 149 and 133
8 | CCc1cc2cc(NS(=O)(=O)c3ccc(C#N)cc3)ccc2n(CC)c1=O | 133 and 153

Same assay, conditions: 24 h, 1 µM, compound concentration 1 uM

Row | SMILES | Population Apoptotic (%) | Population Fragmented Nuclei (%) | Population Healthy Nuclei (%) | Population Hoechst High Intensity Objects (%) | Population Mitochondria Different-Phenotype (%) | Population Mitotic Cells (%) | Population Normal (%) | Population Pyknosed Nuclei (%) | Population Tubulin-Different-Phenotype (%) | Total Cell Count
9 | Cc1cc(=O)n(C)c2cc(N3C(=O)CC[C@H](NS(=O)(=O)CC(C)C)[C@H]3c3ccc(Cl)cc3)ccc12 | 34% and 50% | 18% and 26% | 62% and 44% | 2% and 10% | 4% and 5% | 65% and 50% | 97% and 89% | 18% and 29% | 24% and 70% | 140 and 128
10 | CCc1cc2cc(NS(=O)(=O)c3ccc(C#N)cc3)ccc2n(CC)c1=O | 53% and 43% | 19% and 26% | 63% and 48% | 5% and 6% | 4% and 8% | 46% and 56% | 94% and 93% | 17% and 25% | 26% and 51% | 157 and 164

Same assay, conditions: 24 h, 1 µM, compound concentration 1 uM

Row | SMILES | Population Membrane Permeable-Phenotype (%)
11 | CCc1cc2cc(NS(=O)(=O)c3ccc(C#N)cc3)ccc2n(CC)c1=O | 1% and 9%

Same assay, conditions: 24 h, 10 µM, compound concentration 10 uM

Row | SMILES | Population Apoptotic (%) | Population Fragmented Nuclei (%) | Population Healthy Nuclei (%) | Population Hoechst High Intensity Objects (%) | Population Membrane Permeable-Phenotype (%) | Population Mitochondria Different-Phenotype (%) | Population Mitotic Cells (%) | Population Normal (%) | Population Pyknosed Nuclei (%) | Population Tubulin-Different-Phenotype (%)
12 | Cc1cc(=O)n(C)c2cc(N3C(=O)CC[C@H](NS(=O)(=O)CC(C)C)[C@H]3c3ccc(Cl)cc3)ccc12 | 43% and 42% | 14% and 28% | 46% and 26% | 10% and 8% | 0% and 17% | 19% and 8% | 56% and 57% | 90% and 91% | 39% and 45% | 88% and 85%
13 | CCc1cc2cc(NS(=O)(=O)c3ccc(C#N)cc3)ccc2n(CC)c1=O | 50% and 32% | 19% and 22% | 58% and 38% | 2% and 9% | 1% and 6% | 6% and 12% | 50% and 67% | 97% and 90% | 22% and 39% | 59% and 72%

Same assay, conditions: 24 h, 10 µM, compound concentration 10 uM

Row | SMILES | Total Cell Count
14 | Cc1cc(=O)n(C)c2cc(N3C(=O)CC[C@H](NS(=O)(=O)CC(C)C)[C@H]3c3ccc(Cl)cc3)ccc12 | 150 and 143
15 | CCc1cc2cc(NS(=O)(=O)c3ccc(C#N)cc3)ccc2n(CC)c1=O | 130 and 145

Same assay, conditions: 48 h, 1 µM, compound concentration 1 uM

Row | SMILES | Population Apoptotic (%) | Population Fragmented Nuclei (%) | Population Healthy Nuclei (%) | Population Hoechst High Intensity Objects (%) | Population Membrane Permeable-Phenotype (%) | Population Mitochondria Different-Phenotype (%) | Population Mitotic Cells (%) | Population Normal (%) | Population Pyknosed Nuclei (%) | Population Tubulin-Different-Phenotype (%)
16 | Cc1cc(=O)n(C)c2cc(N3C(=O)CC[C@H](NS(=O)(=O)CC(C)C)[C@H]3c3ccc(Cl)cc3)ccc12 | 48% and 46% | 27% and 35% | 54% | 2% and 7% | 1% and 8% | 2% and 8% | 52% and 53% | 97% and 92% | 18% and 9% | 27% and 73%
17 | CCc1cc2cc(NS(=O)(=O)c3ccc(C#N)cc3)ccc2n(CC)c1=O | 52% and 37% | 24% and 33% | 59% and 50% | 3% and 5% | 0% and 12% | 4% and 8% | 47% and 62% | 96% and 94% | 15% and 16% | 27% and 60%

Same assay, conditions: 48 h, 1 µM, compound concentration 1 uM

Row | SMILES | Total Cell Count
18 | Cc1cc(=O)n(C)c2cc(N3C(=O)CC[C@H](NS(=O)(=O)CC(C)C)[C@H]3c3ccc(Cl)cc3)ccc12 | 141 and 142
19 | CCc1cc2cc(NS(=O)(=O)c3ccc(C#N)cc3)ccc2n(CC)c1=O | 150 and 156

Same assay, conditions: 48 h, 10 µM, compound concentration 10 uM

Row | SMILES | Population Apoptotic (%) | Population Fragmented Nuclei (%) | Population Healthy Nuclei (%) | Population Hoechst High Intensity Objects (%) | Population Membrane Permeable-Phenotype (%) | Population Mitochondria Different-Phenotype (%) | Population Mitotic Cells (%) | Population Normal (%) | Population Pyknosed Nuclei (%) | Population Tubulin-Different-Phenotype (%)
20 | Cc1cc(=O)n(C)c2cc(N3C(=O)CC[C@H](NS(=O)(=O)CC(C)C)[C@H]3c3ccc(Cl)cc3)ccc12 | 61% and 54% | 23% and 34% | 38% and 37% | 15% and 10% | 0% and 25% | 24% and 8% | 38% and 45% | 84% and 89% | 37% and 27% | 92% and 87%
21 | CCc1cc2cc(NS(=O)(=O)c3ccc(C#N)cc3)ccc2n(CC)c1=O | 60% | 17% and 30% | 62% and 48% | 1% and 7% |  | 12% and 7% | 40% and 39% | 98% and 92% | 19% and 20% | 61% and 69%

Same assay, conditions: 48 h, 10 µM, compound concentration 10 uM

Row | SMILES | Total Cell Count
22 | Cc1cc(=O)n(C)c2cc(N3C(=O)CC[C@H](NS(=O)(=O)CC(C)C)[C@H]3c3ccc(Cl)cc3)ccc12 | 153 and 141
23 | CCc1cc2cc(NS(=O)(=O)c3ccc(C#N)cc3)ccc2n(CC)c1=O | 129 and 145

Source: ChEMBL document CHEMBL5724801, “EUbOPEN Chemogenomics Library - Multiplex” (2024)
